Reference: ChEMBL document CHEMBL1240328, “Selective compounds define Hsp90 as a major inhibitor of apoptosis in small-cell lung cancer” (Nat Chem Biol, 2007)
Calls of active or inactive are those of the source. The rule behind the calls is not given here.

How the values were obtained:
[1] = biological target: Heat shock protein HSP 90-beta (Homo sapiens) (UniProt P08238); assay: Binding affinity to HSP90 in human SKBR3 cells after 24 hrs by fluorescence polarization assay; conditions: SK-BR-3
[2] = biological target: Heat shock protein HSP 90-beta (Homo sapiens) (UniProt P08238); assay: Inhibition of HSP90-mediated proliferation of human SKBR3cells after 72 hrs by sulforhodamine B assay
[3] = biological target: Heat shock protein HSP 90-beta (Homo sapiens) (UniProt P08238); assay: Inhibition of HSP90-mediated antiapoptotic activity in human MCF7 cells assessed as induction of PARP cleavage at 200 uM after 24 hrs by Western blot analysis; type: cell-based
[4] = biological target: Heat shock protein HSP 90-beta (Homo sapiens) (UniProt P08238); assay: Inhibition of HSP90-mediated antiapoptotic activity in human MCF7 cells assessed as induction of caspase-3 cleavage at 200 uM after 24 hrs by Western blot analysis; type: cell-based
SK-BR-3 [5] = assay: Inhibition of HSP70-mediated antiapoptotic activity in human SKBR3 cells assessed as induction of PARP cleavage after 24 hrs by Western blot analysis; type: cell-based
Procedure, shortened: (§1)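 SKBr3 cells were treated for 24 h. Lysates were probed by western blot for caspase-3 and PARP cleavage. Apaf-1 complexes were pulled down with Apaf-1 antibody (with control IgG) and immunoblotted.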

SK-BR-3 [6] = assay: Inhibition of HSP70-mediated antiapoptotic activity in human SKBR3 cells assessed as induction of caspase-3 cleavage after 24 hrs by Western blot analysis; type: cell-based; procedure, shortened: as §1
NCI-H526 [7] = assay: Inhibition of HSP70-mediated antiapoptotic activity in human NCI-H526 cells assessed as induction of PARP cleavage after 24 hrs by Western blot analysis; type: cell-based
Procedure, shortened: (§2)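 NCI-H526 cells were treated for 24 h. PARP and caspase-3 cleavage were read by western blot of lysates in Tris/NaCl/NP-40 buffer. Apaf-1 complexes were immunoprecipitated with Apaf-1 antibody, using control IgG, then blotted.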

[8] = biological target: Heat shock protein HSP 90-beta (Homo sapiens) (UniProt P08238); assay: Inhibition of HSP90-mediated antiapoptotic activity in human SKBR3 cells assessed as induction of PARP cleavage at 200 uM after 24 hrs by Western blot analysis; type: cell-based; conditions: SK-BR-3
Procedure, shortened: (§3)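 SKBr3 breast cancer cells at 60–70% confluence treated 24 h with compound or DMSO vehicle. Lysates in 50 mM Tris pH 7.4, 150 mM NaCl, 1% NP-40, quantified by BCA. 20–100 µg resolved by SDS-PAGE, blotted to nitrocellulose and probed for cleaved caspase-3, caspase-9 and PARP, using 1:5,000 peroxidase secondary. β-actin or PI(3)K p85 served as loading control.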

SK-BR-3 [9] = assay: Inhibition of HSP70-mediated antiapoptotic activity in human SKBR3 cells assessed as increase in caspase-3 activity after 24 hrs by Western blot analysis; type: cell-based
NCI-H526 [10] = assay: Inhibition of HSP70-mediated antiapoptotic activity in human NCI-H526 cells assessed as release of Apaf-1 from chaperon complex after 24 hrs by Western blot analysis; type: cell-based; procedure, shortened: as §2
NCI-H526 [11] = assay: Inhibition of HSP70-mediated antiapoptotic activity in human NCI-H526 cells assessed as induction of caspase-3 cleavage after 24 hrs by Western blot analysis; type: cell-based; procedure, shortened: as §2
SK-BR-3 [12] = assay: Inhibition of HSP70-mediated antiapoptotic activity in human SKBR3 cells assessed as induction of cell growth arrest after 72 hrs by propidium iodide staining-based flow cytometry
[13] = biological target: Heat shock protein HSP 90-beta (Homo sapiens) (UniProt P08238); assay: Inhibition of HSP90-mediated antiapoptotic activity in human MCF7 cells assessed as induction of caspase-9 cleavage at 200 uM after 24 hrs by Western blot analysis; type: cell-based
[14] = biological target: Heat shock protein HSP 90-beta (Homo sapiens) (UniProt P08238); assay: Inhibition of HSP90-mediated antiapoptotic activity in human SKBR3 cells assessed as induction of caspase-3 cleavage at 200 uM after 24 hrs by Western blot analysis; type: cell-based; conditions: SK-BR-3; procedure, shortened: as §3
[15] = biological target: Heat shock protein HSP 90-beta (Homo sapiens) (UniProt P08238); assay: Inhibition of HSP90-mediated antiapoptotic activity in human SKBR3 cells assessed as induction of caspase-9 cleavage at 200 uM after 24 hrs by Western blot analysis; type: cell-based; conditions: SK-BR-3; procedure, shortened: as §3

Heat shock protein HSP 90-beta (Homo sapiens), sequence (P08238 whole entry): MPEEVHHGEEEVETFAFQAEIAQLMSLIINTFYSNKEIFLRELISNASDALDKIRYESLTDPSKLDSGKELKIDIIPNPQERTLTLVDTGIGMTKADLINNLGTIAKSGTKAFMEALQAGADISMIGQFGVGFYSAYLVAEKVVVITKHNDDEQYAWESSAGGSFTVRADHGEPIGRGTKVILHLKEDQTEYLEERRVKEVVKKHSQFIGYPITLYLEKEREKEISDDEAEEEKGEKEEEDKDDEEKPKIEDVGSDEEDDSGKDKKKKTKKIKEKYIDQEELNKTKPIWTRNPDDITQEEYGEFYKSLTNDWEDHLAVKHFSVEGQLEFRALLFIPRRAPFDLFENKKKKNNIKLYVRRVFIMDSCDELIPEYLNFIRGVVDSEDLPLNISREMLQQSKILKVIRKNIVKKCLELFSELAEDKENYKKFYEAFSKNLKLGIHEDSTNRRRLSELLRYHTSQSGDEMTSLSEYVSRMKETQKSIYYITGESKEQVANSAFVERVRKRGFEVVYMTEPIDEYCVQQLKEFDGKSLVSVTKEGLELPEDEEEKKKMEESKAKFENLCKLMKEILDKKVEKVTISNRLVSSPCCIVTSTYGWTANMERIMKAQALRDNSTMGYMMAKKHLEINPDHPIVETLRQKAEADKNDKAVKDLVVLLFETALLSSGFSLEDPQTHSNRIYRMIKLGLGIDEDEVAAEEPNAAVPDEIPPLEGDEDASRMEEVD

Which results are given for `CC(C)NCCCn1c(Cc2cc3c(cc2I)OCO3)nc2c(N)nc(F)nc21`?
Activity [1]: Active; inhibition [2]: Active

`O=c1c(O)c(-c2ccc(O)c(O)c2)oc2cc(O)cc(O)c12` was tested. Which Activity [3] did it give?
The Activity was “inactive”.

What about the Activity [4] of the same compound?
Its Activity is “inactive”.

What about the inhibition (SK-BR-3 [5]) of the same compound?
Its inhibition is “Active”.

What about the inhibition (SK-BR-3 [6]) of the same compound?
Its inhibition is “Active”.

And the inhibition (NCI-H526 [7])?
The inhibition was “inactive”.

And the Activity [8]?
Its Activity is “inactive”.

What about the inhibition (SK-BR-3 [9]) of the same compound?
Its inhibition is “Active”.

And the inhibition (NCI-H526 [10])?
Its inhibition is “inactive”.

What about the inhibition (NCI-H526 [11]) of the same compound?
The inhibition was “inactive”.

And the inhibition (SK-BR-3 [12])?
Its inhibition is “Active”.

And the Activity [13]?
Its Activity is “inactive”.

What about the Activity [14] of the same compound?
Its Activity is “inactive”.

And the Activity [15]?
The Activity was “inactive”.
